Results taken from ChEMBL document CHEMBL5724801, “EUbOPEN Chemogenomics Library - Multiplex” (2024).
Several values for one entry are separate records, joined by “and”; a condition that tells them apart may be missing. Equal values may be shown once.

System: HEK-293T
Assay: Multiplex assay against HEK293T
Assay type: toxicity, cell-based
Conditions: human
Procedure, shortened: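 Four dyes were applied at seeding to live cells: Hoechst33342, BioTracker Green Microtubule Cytoskeleton Dye, MitoTracker Red and Annexin V Alexa Fluor 680. Imaging after compound addition used a CQ1 microscope at 37°C and 5% CO2. CellPathfinder machine-learning gating then sorted cells into Hoechst high-intensity objects or normal cells, normal cells into healthy, pyknosed or fragmented nuclei, and pyknosed cells into mitotic or apoptotic, with tubulin, mitochondrial-mass and membrane-permeability phenotypes given as per cents of healthy-nucleus cells.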

[1] = 12 h, 1 µM, compound concentration 1 uM
[2] = 12 h, 10 µM, compound concentration 10 uM
[3] = 24 h, 1 µM, compound concentration 1 uM
[4] = 24 h, 10 µM, compound concentration 10 uM
[5] = 48 h, 1 µM, compound concentration 1 uM
[6] = 48 h, 10 µM, compound concentration 10 uM

COc1ccc(Cl)cc1[C@]1(F)C(=O)Nc2cc(C(F)(F)F)ccc21 [FLINDOKALNER]
Population Apoptotic (%) [1]: 8.33% and 8.73%
Population Fragmented Nuclei (%) [1]: 2.3% and 5.16%
Population Hoechst High Intensity Objects (%) [1]: 0%
Population Membrane Permeable-Phenotype (%) [1]: 0.56% and 0%
Population Mitochondria Different-Phenotype (%) [1]: 45.76% and 33.33%
Population Mitotic Cells (%) [1]: 91.67% and 91.27%
Population Normal (%) [1]: 100%
Population Pyknosed Nuclei (%) [1]: 39.47% and 81.29%
Total Cell Count [1]: 304 and 155
Population Apoptotic (%) [2]: 11.41% and 18.18%
Population Fragmented Nuclei (%) [2]: 2.47% and 3.73%
Population Hoechst High Intensity Objects (%) [2]: 0.54% and 0%
Population Membrane Permeable-Phenotype (%) [2]: 0.48% and 0%
Population Mitochondria Different-Phenotype (%) [2]: 38.16% and 26.32%
Population Mitotic Cells (%) [2]: 88.59% and 81.82%
Population Normal (%) [2]: 99.46% and 100%
Population Pyknosed Nuclei (%) [2]: 40.82% and 82.09%
Total Cell Count [2]: 367 and 134
Population Apoptotic (%) [3]: 16.18% and 15.32%
Population Fragmented Nuclei (%) [3]: 1.01% and 6.17%
Population Hoechst High Intensity Objects (%) [3]: 0%
Population Membrane Permeable-Phenotype (%) [3]: 3.37% and 0%
Population Mitochondria Different-Phenotype (%) [3]: 17.98% and 10.71%
Population Mitotic Cells (%) [3]: 83.82% and 84.68%
Population Normal (%) [3]: 100%
Population Pyknosed Nuclei (%) [3]: 27.36% and 76.54%
Population Tubulin-Different-Phenotype (%) [3]: 11.8% and 10.71%
Population Apoptotic (%) [4]: 13.79% and 23.64%
Population Fragmented Nuclei (%) [4]: 2.57% and 5.62%
Population Healthy Nuclei (%) [4]: 68.77% and 25.62%
Population Hoechst High Intensity Objects (%) [4]: 0.2% and 0%
Population Membrane Permeable-Phenotype (%) [4]: 0.86% and 0%
Population Mitochondria Different-Phenotype (%) [4]: 23.28% and 12.2%
Population Mitotic Cells (%) [4]: 86.21% and 76.36%
Population Normal (%) [4]: 99.8% and 100%
Population Pyknosed Nuclei (%) [4]: 28.66% and 68.75%
Population Fragmented Nuclei (%) [5]: 2.21% and 2.93%
Population Healthy Nuclei (%) [5]: 85.07% and 54.63%
Population Hoechst High Intensity Objects (%) [5]: 0%
Population Membrane Permeable-Phenotype (%) [5]: 4.29% and 2.68%
Population Mitochondria Different-Phenotype (%) [5]: 14.16% and 20.54%
Population Mitotic Cells (%) [5]: 96% and 72.41%
Population Normal (%) [5]: 100%
Population Apoptotic (%) [6]: 9.02% and 19.67%
Population Fragmented Nuclei (%) [6]: 2.19% and 4.66%
Population Healthy Nuclei (%) [6]: 86.19% and 63.73%
Population Hoechst High Intensity Objects (%) [6]: 0% and 0.52%
Population Membrane Permeable-Phenotype (%) [6]: 7.07% and 1.63%
Population Mitochondria Different-Phenotype (%) [6]: 21.1% and 21.95%
Population Mitotic Cells (%) [6]: 90.98% and 80.33%
Population Normal (%) [6]: 100% and 99.48%
Population Pyknosed Nuclei (%) [6]: 11.62% and 31.61%

O=C(Nc1cc(C(F)(F)F)cc(C(F)(F)F)c1)c1cc(Cl)ccc1O [IMD-0354]
Population Apoptotic (%) [1]: 4.35% and 3.39%
Population Fragmented Nuclei (%) [1]: 2.35% and 2.03%
Population Healthy Nuclei (%) [1]: 43.53% and 18.24%
Population Hoechst High Intensity Objects (%) [1]: 0.58% and 0%
Population Membrane Permeable-Phenotype (%) [1]: 0.68% and 0%
Population Mitotic Cells (%) [1]: 95.65% and 96.61%
Population Normal (%) [1]: 99.42% and 100%
Population Pyknosed Nuclei (%) [1]: 54.12% and 79.73%
Total Cell Count [1]: 342 and 148
Population Apoptotic (%) [2]: 8.89% and 5.65%
Population Fragmented Nuclei (%) [2]: 4.05% and 10.2%
Population Healthy Nuclei (%) [2]: 14.86% and 5.44%
Population Hoechst High Intensity Objects (%) [2]: 1.33% and 0%
Population Membrane Permeable-Phenotype (%) [2]: 0% and 12.5%
Population Mitotic Cells (%) [2]: 91.11% and 94.35%
Population Normal (%) [2]: 98.67% and 100%
Population Pyknosed Nuclei (%) [2]: 81.08% and 84.35%
Population Tubulin-Different-Phenotype (%) [2]: 0%
Total Cell Count [2]: 225 and 147
Population Apoptotic (%) [3]: 6.35% and 10.83%
Population Fragmented Nuclei (%) [3]: 1.67% and 0%
Population Healthy Nuclei (%) [3]: 68.26% and 25.47%
Population Hoechst High Intensity Objects (%) [3]: 0.48% and 0%
Population Membrane Permeable-Phenotype (%) [3]: 2.8% and 4.88%
Population Mitochondria Different-Phenotype (%) [3]: 4.9% and 4.88%
Population Mitotic Cells (%) [3]: 93.65% and 89.17%
Population Normal (%) [3]: 99.52% and 100%
Population Pyknosed Nuclei (%) [3]: 30.07% and 74.53%
Population Tubulin-Different-Phenotype (%) [3]: 6.99% and 2.44%
Total Cell Count [3]: 421 and 161
Population Apoptotic (%) [4]: 5.52% and 6.29%
Population Fragmented Nuclei (%) [4]: 3.57% and 12.35%
Population Hoechst High Intensity Objects (%) [4]: 0.88% and 0%
Population Membrane Permeable-Phenotype (%) [4]: 5.71% and 0%
Population Mitochondria Different-Phenotype (%) [4]: 5.71% and 0%
Population Mitotic Cells (%) [4]: 94.48% and 93.71%
Population Normal (%) [4]: 99.12% and 100%
Population Pyknosed Nuclei (%) [4]: 80.8% and 84.12%
Population Tubulin-Different-Phenotype (%) [4]: 5.71% and 16.67%
Total Cell Count [4]: 226 and 170
Population Apoptotic (%) [5]: 6.21% and 4.35%
Population Fragmented Nuclei (%) [5]: 1.53% and 0.99%
Population Healthy Nuclei (%) [5]: 78.27% and 53.69%
Population Hoechst High Intensity Objects (%) [5]: 0%
Population Membrane Permeable-Phenotype (%) [5]: 16.37% and 6.42%
Population Mitochondria Different-Phenotype (%) [5]: 2.49% and 3.67%
Population Mitotic Cells (%) [5]: 93.79% and 95.65%
Population Normal (%) [5]: 100%
Population Pyknosed Nuclei (%) [5]: 20.19% and 45.32%
Population Apoptotic (%) [6]: 5.97% and 5.04%
Population Fragmented Nuclei (%) [6]: 3.97% and 7.69%
Population Healthy Nuclei (%) [6]: 16.27% and 10.06%
Population Hoechst High Intensity Objects (%) [6]: 0.79% and 0%
Population Membrane Permeable-Phenotype (%) [6]: 12.2% and 5.88%
Population Mitochondria Different-Phenotype (%) [6]: 21.95% and 11.76%
Population Mitotic Cells (%) [6]: 94.03% and 94.96%
Population Normal (%) [6]: 99.21% and 100%
Population Pyknosed Nuclei (%) [6]: 79.76% and 82.25%
Total Cell Count [6]: 254 and 169
